Laboratory results taken from ChEMBL document CHEMBL1129356, “Novel 3,7-diheterabicyclo[3.3.1]nonanes that possess predominant class III antiarrhythmic activity in 1-4 day post infarction dog models: X-ray diffraction analysis of 3-[4-(1H-imidazol-1-yl)benzoyl]-7-isopropyl-3,7-diazabicyclo[3.3.1]nona ne dihydroperchlorate” (1996).
The source made the active and inactive calls.

Key:
Canis familiaris [1] = assay: (§1) Antiarrhythmic properties are compared to lidocaine(2) using doses(3 and 6 mg/kg) measures His-Purkinje conduction time(drug free); No effect; type: functional, organism-based; parameters: dose 6 mg/kg; details: Canis lupus familiaris; His-Purkinje system
Method in brief: (§2)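 Mongrel dogs (about 12–25 kg), 1–4 days after coronary occlusion infarction, under sodium pentobarbital (~30 mg/kg) with 12-lead ECG monitoring. Agents and lidocaine were given iv at 3 and 6 mg/kg. Programmed ventricular stimulation was applied at baseline, about 2–5 min after each dose, and at 30 min. SVT was defined as ≥250 beats/min lasting ≥30 s. Pre means drug-free; post means after dosing.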

Canis familiaris [2] = assay: Antiarrhythmic property A-V nodal conduction time(drug free) is compared to lidocaine(2) using doses(3 and 6 mg/kg); No effect; type: functional, organism-based; parameters: dose 6 mg/kg; details: Canis lupus familiaris; Heart; method in brief: as §2
Canis familiaris [3] = assay: Antiarrhythmic property A-V nodal conduction time(post drug) is compared to lidocaine(2) using dose (3 and 6 mg/kg); No effect; type: functional, organism-based; parameters: dose 6 mg/kg; details: Canis lupus familiaris; Heart; method in brief: as §2
Canis familiaris [4] = assay: Antiarrhythmic properties are compared to lidocaine(2) using doses(3 and 6 mg/kg). Time required for the ventricular myocardium to undergo depolarization and repolarization ((post drug); No effect; type: functional, organism-based; parameters: dose 6 mg/kg; details: Canis lupus familiaris; method in brief: as §2
Canis familiaris [5] = assay: Antiarrhythmic properties are compared to lidocaine(2) using doses(3 and 6 mg/kg). Time required for the ventricular myocardium to undergo depolarization and repolarization (drug free); No effect; type: functional, organism-based; parameters: dose 6 mg/kg; details: Canis lupus familiaris; method in brief: as §2
Canis familiaris [6] = assay: Antiarrhythmic properties are compared to lidocaine(2) using doses(3 and 6 mg/kg). Tested for time required for the ventricular myocardium to undergo depolarization and repolarization ((post drug); No effect; type: functional, organism-based; parameters: dose 6 mg/kg; details: Canis lupus familiaris; method in brief: as §2
Canis familiaris [7] = assay: Antiarrhythmic properties are compared to lidocaine(2) using doses(3 and 6 mg/kg).Tested for time required for the ventricular myocardium to undergo depolarization and repolarization (drug free); No effect; type: functional, organism-based; parameters: dose 6 mg/kg; details: Canis lupus familiaris; method in brief: as §2
Canis familiaris [8] = assay: as §1; type: functional, organism-based; parameters: dose 6 mg/kg; details: Canis lupus familiaris; His-Purkinje system; method in brief: as §2; remark: listed apart in the source
Canis familiaris [9] = assay: Antiarrhythmic properties are compared to lidocaine(2) using doses(3 and 6 mg/kg) measures His-Purkinje conduction time(post drug); No effect; type: functional, organism-based; parameters: dose 6 mg/kg; details: Canis lupus familiaris; His-Purkinje system; method in brief: as §2
Canis familiaris [10] = assay: Antiarrhythmic properties are compared to lidocaine(2) using doses(3 and 6 mg/kg) ventricular effective refractory period(post drug); No effect; type: functional, organism-based; parameters: dose 6 mg/kg; details: Canis lupus familiaris; Heart; method in brief: as §2
Canis familiaris [11] = assay: Antiarrhythmic properties are compared to lidocaine(2) using doses(3 and 6 mg/kg) ventricular effective refractory period(drug free); No effect; type: functional, organism-based; parameters: dose 6 mg/kg; details: Canis lupus familiaris; Heart; method in brief: as §2
Canis familiaris [12] = assay: Antiarrhythmic property Heart rate (drug free) is compared to Lidocaine using doses (3 and 6 mg/kg).; type: functional, Canis lupus familiaris
Method in brief: (§3)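 Mongrel dogs (~12–25 kg), 1–4 days after coronary occlusion leaving a surviving epicardial rim, anesthetized with sodium pentobarbital (~30 mg/kg). 12-lead ECG monitored throughout. Agent given iv at 3 and 6 mg/kg. Parameters recorded before (drug free) and after dosing. Programmed electrical stimulation tested SVT inducibility (≥250 beats/min, ≥30 s) at baseline, ~2–5 min after each dose, and at 30 min.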

Canis familiaris [13] = assay: Antiarrhythmic property Heart rate (post drug) is compared to Lidocaine using doses(3 and 6 mg/kg). system.; type: functional, Canis lupus familiaris; method in brief: as §3
Canis familiaris [14] = assay: Antiarrhythmic property Mean blood pressure (drug free) is compared to Lidocaine using doses(3 and 6 mg/kg).; type: functional, Canis lupus familiaris; method in brief: as §3
Canis familiaris [15] = assay: Antiarrhythmic property Mean blood pressure(post drug) is compared to Lidocaine using doses(3 and 6 mg/kg); type: functional, Canis lupus familiaris; method in brief: as §3
Canis familiaris [16] = assay: Antiarrhythmic property His-Purkinje conduction time(drug free) is compared to lidocaine(2) using doses(3 and 6 mg/kg) measures; type: functional, Canis lupus familiaris, His-Purkinje system; method in brief: as §3
Canis familiaris [17] = assay: Antiarrhythmic property His-Purkinje conduction time(post drug) is compared to lidocaine(2) using doses(3 and 6 mg/kg) measures; type: functional, Canis lupus familiaris, His-Purkinje system; method in brief: as §3
Canis familiaris [18] = assay: (§4) Antiarrhythmic property Nonsustained ventricular tachycardia is compared to lidocaine(2) using dose of (3 and 6 mg/kg); type: functional, Canis lupus familiaris, Heart; method in brief: as §3
Canis familiaris [19] = assay: Antiarrhythmic property A-V nodal conduction time(post drug) is compared to lidocaine(2) using dose (3 and 6 mg/kg); type: functional, Canis lupus familiaris, Heart; method in brief: as §2
Canis familiaris [20] = assay: Antiarrhythmic property is compared to lidocaine(2) using doses(3 and 6 mg/kg). Time required for the ventricular myocardium to undergo depolarization and repolarization ((post drug); type: functional, Canis lupus familiaris; method in brief: as §2
Canis familiaris [21] = assay: Antiarrhythmic property is compared to lidocaine(2) using doses(3 and 6 mg/kg). Time required for the ventricular myocardium to undergo depolarization and repolarization (drug free); type: functional, Canis lupus familiaris; method in brief: as §2
Canis familiaris [22] = assay: Tested for antiarrhythmic property by measuring ability to decrease heart rate (drug free) is compared to Lidocaine using doses (3 and 6 mg/kg).; type: functional, Canis lupus familiaris; method in brief: as §2
Canis familiaris [23] = assay: Tested for antiarrhythmic property by measuring ability to decrease heart rate(post drug) is compared to Lidocaine using doses(3 and 6 mg/kg).; type: functional, Canis lupus familiaris; method in brief: as §2
Canis familiaris [24] = assay: Antiarrhythmic property A-V nodal conduction time(drug free) is compared to lidocaine(2) using doses(3 and 6 mg/kg); type: functional, Canis lupus familiaris, Heart; method in brief: as §2
Canis familiaris [25] = assay: Tested for antiarrhythmic property by measuring ability to decrease Mean blood pressure (drug free) is compared to Lidocaine using doses(3 and 6 mg/kg).; type: functional, Canis lupus familiaris; method in brief: as §2
Canis familiaris [26] = assay: Tested for antiarrhythmic property by measuring ability to decrease Mean blood pressure (post drug) is compared to Lidocaine using doses(3 and 6 mg/kg); type: functional, Canis lupus familiaris; method in brief: as §2
Canis familiaris [27] = assay: Antiarrhythmic property His-Purkinje conduction time(drug free) is compared to lidocaine(2) using doses(3 and 6 mg/kg); No effect; type: functional, organism-based; parameters: dose 6 mg/kg; details: Canis lupus familiaris; His-Purkinje system; method in brief: as §2
Canis familiaris [28] = assay: Antiarrhythmic property His-Purkinje conduction time(post drug) is compared to lidocaine(2) using doses(3 and 6 mg/kg); No effect; type: functional, organism-based; parameters: dose 6 mg/kg; details: Canis lupus familiaris; His-Purkinje system; method in brief: as §2
Canis familiaris [29] = assay: Antiarrhythmic property ventricular effective refractory period(drug free) is compared to lidocaine(2) using doses(3 and 6 mg/kg); type: functional, Canis lupus familiaris, Heart; method in brief: as §2
Canis familiaris [30] = assay: as §4; type: functional, Canis lupus familiaris, Heart; method in brief: as §2; remark: listed apart in the source

CC(C)N1CC2CC(CN(C(=O)c3ccc(NS(C)(=O)=O)cc3)C2)C1
HV interval (Canis familiaris [1]): inactive | AH interval (Canis familiaris [2]): inactive | NE (Canis familiaris [2]): inactive | AH interval (Canis familiaris [3]): inactive | OT (Canis familiaris [4]): inactive | OT (Canis familiaris [5]): inactive | OT interval (Canis familiaris [6]): inactive | OT interval (Canis familiaris [7]): inactive | HV interval (Canis familiaris [8]): inactive | HV interval (Canis familiaris [9]): inactive | VERP (Canis familiaris [10]): inactive | HV interval (Canis familiaris [11]): inactive | VERP (Canis familiaris [11]): inactive

Cl.c1ccc(CN2CC3CSCC(C3)C2)cc1
HR (Canis familiaris [12]): 162 beats min-1 | HR (Canis familiaris [13]): 165 beats min-1 | MBP (Canis familiaris [14]): 99 mmHg | MBP (Canis familiaris [15]): 105 mmHg | HV interval (Canis familiaris [16]): 30 ms | HV interval (Canis familiaris [17]): 35 ms | NSVT (Canis familiaris [18]): 3 mg/kg

O=C(c1ccc(Cl)cc1)N1CC2CC(CN(CC3CC3)C2)C1
AH interval (Canis familiaris [19]): 68 ms | QT (Canis familiaris [20]): 250 ms | QT (Canis familiaris [21]): 215 ms | HR (Canis familiaris [22]): 125 beats min-1 | HR (Canis familiaris [23]): 105 beats min-1 | AH interval (Canis familiaris [24]): 60 ms | MBP (Canis familiaris [25]): 88 mmHg | MBP (Canis familiaris [26]): 98 mmHg | HV interval (Canis familiaris [27]): inactive | HV interval (Canis familiaris [28]): inactive | VERP (Canis familiaris [29]): 170 ms | VERP (Canis familiaris [30]): 220 ms
